In ChEMBL document CHEMBL3822410, “Novel substituted isoxazole FXR agonists with cyclopropyl, hydroxycyclobutyl and hydroxyazetidinyl linkers: Understanding and improving key determinants of pharmacological properties” (Bioorg Med Chem Lett, 2016):
Converted amounts (≈) assume the structure as drawn. The source made the active and inactive calls. The calls are words filed in the database; no cut-off is given here.

Columns and labels:
[1] = system: Mus musculus; assay: Reduction in total triglyceride level in high fat diet enriched with cholesterol fed C57BL/6J mouse plasma at 10 mg/kg, po through gavage for 10 days measured after 4 hrs of final dosage relative to vehicle treated-control; format: functional, organism-based
Summary of the method: (§1)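 C57BL/6J mice pre-fed and kept on high fat diet (60% kcal fat) with 1% (w/w) cholesterol; 10 mg/kg by oral gavage for 10 days. Plasma total cholesterol and triglycerides taken at sacrifice 4 h after final dose, expressed as % change versus vehicle group.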

[2] = molecular target: T1, Bile acid receptor (Homo sapiens) (UniProt Q96RI1); assay: Agonist activity at C-terminal Gal4-tagged human FXR (187 to 472 residues) expressed in HEK-293 cells co-expressing pFRluc by mammalian one hybrid assay relative to GW4064; format: cell-based; settings: HEK293
T1 sequence (whole entry): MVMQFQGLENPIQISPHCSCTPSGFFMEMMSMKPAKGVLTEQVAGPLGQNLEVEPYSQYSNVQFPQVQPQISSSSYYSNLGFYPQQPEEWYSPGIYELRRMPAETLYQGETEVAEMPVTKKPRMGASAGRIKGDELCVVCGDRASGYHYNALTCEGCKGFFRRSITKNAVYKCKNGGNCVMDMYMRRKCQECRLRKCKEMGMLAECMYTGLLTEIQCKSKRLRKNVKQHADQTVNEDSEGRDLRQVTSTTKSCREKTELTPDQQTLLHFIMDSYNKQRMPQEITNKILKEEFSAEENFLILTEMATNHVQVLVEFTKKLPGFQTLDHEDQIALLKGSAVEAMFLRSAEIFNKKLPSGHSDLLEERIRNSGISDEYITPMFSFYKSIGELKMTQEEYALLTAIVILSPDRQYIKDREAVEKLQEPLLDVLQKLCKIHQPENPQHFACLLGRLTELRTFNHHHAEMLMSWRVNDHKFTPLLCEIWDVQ
Summary of the method: (§2)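 Transient transfection of HEK293 cells with Gal4 DBD–human FXR LBD (187–472) chimera under CMV promoter plus pFRluc Gal4-driven firefly luciferase reporter. Cells treated with serial compound dilutions. EC50 from at least three experiments; efficacy is extrapolated maximum signal of the dose-response, GW4064 set to 100%.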

[3] = Permeability of the compound assessed as compound influx measured after 16 hrs by PAMPA assay; format: ADME
Summary of the method: (§3)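 PAMPA, 16 h at rt. Flux = [C_acceptor/(C_donor + C_acceptor)] × 100 × 2. Membrane enrichment = C_membrane × 2/(C_acceptor + C_donor), membrane phase extracted into a volume equal to the acceptor or donor compartment.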

[4] = molecular target: T2, Bile acid receptor (Homo sapiens, UniProt Q96RI1); assay: Agonist activity at C-terminal Gal4-tagged human FXR (187 to 472 residues) expressed in HEK-293 cells co-expressing pFRluc by mammalian one hybrid assay; format: cell-based, HEK293; summary of the method: as §2
T2 sequence (Q96RI1 whole entry): T1 sequence (whole entry)

[5] = Cmax in C57BL/6J mouse at 5 mg/kg, po and 1 mg/kg, iv; format: ADME, organism-based; settings: in vivo
Summary of the method: (§4)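 Mice dosed 5 mg/kg orally and 1 mg/kg intravenously; bioavailability from both arms, all other parameters (AUC, Cmax, T1/2, Cl/F, Vd/F) calculated from the oral arm.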

[6] = Apparent oral volume of distribution in C57BL/6J mouse at 5 mg/kg; format: ADME, organism-based; settings: in vivo; summary of the method: as §4
[7] = Half life in C57BL/6J mouse at 5 mg/kg, po and 1 mg/kg, iv; format: ADME, organism-based; settings: in vivo; summary of the method: as §4
[8] = molecular target: T1, Bile acid receptor (Homo sapiens); assay: Agonist activity at GST-tagged FXR LBD (187 to 472 residues) (unknown origin) assessed as FXR interaction with b-CPSSHSSLTERHKILHRLLQEGSPS-COOH by FRET assay relative to GW4064
[9] = molecular target: T2, Bile acid receptor; assay: Agonist activity at GST-tagged FXR LBD (187 to 472 residues) (unknown origin) assessed as FXR interaction with b-CPSSHSSLTERHKILHRLLQEGSPS-COOH by FRET assay
[10] = Permeability of the compound assessed as compound enrichment in membrane compartment measured after 16 hrs by PAMPA assay relative to control; format: ADME; summary of the method: as §3
[11] = Oral bioavailability in C57BL/6J mouse at 5 mg/kg; format: ADME, organism-based; settings: in vivo; summary of the method: as §4
[12] = molecular target: T3, Nuclear receptor subfamily 1 group I member 2 (Homo sapiens, UniProt O75469); assay: Agonist activity at PXR (unknown origin) up to 5 uM
T3 sequence (O75469 whole entry): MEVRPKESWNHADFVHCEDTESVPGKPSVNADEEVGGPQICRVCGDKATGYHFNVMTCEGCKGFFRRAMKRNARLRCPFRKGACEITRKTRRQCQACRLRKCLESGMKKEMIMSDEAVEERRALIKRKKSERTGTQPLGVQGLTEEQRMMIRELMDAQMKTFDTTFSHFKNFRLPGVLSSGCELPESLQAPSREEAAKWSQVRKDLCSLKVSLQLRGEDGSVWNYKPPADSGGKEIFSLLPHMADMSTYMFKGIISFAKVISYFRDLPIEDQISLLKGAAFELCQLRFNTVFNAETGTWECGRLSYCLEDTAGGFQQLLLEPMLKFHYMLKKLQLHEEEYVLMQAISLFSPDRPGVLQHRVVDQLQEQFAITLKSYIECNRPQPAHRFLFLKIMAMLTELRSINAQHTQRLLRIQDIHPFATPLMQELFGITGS

[13] = AUC in C57BL/6J mouse at 5 mg/kg, po and 1 mg/kg, iv; format: ADME, organism-based; settings: in vivo; summary of the method: as §4
[14] = Aqueous solubility of the compound; format: physicochemical; settings: buffer
[15] = system: Mus musculus; assay: Reduction in total cholesterol level in high fat diet enriched with cholesterol fed C57BL/6J mouse plasma at 10 mg/kg, po through gavage for 10 days measured after 4 hrs of final dosage relative to vehicle treated-control; format: functional, organism-based; summary of the method: as §1
[16] = Apparent oral clearance in C57BL/6J mouse at 5 mg/kg; format: ADME, organism-based; settings: in vivo; summary of the method: as §4

| SMILES | Activity [1] | Efficacy [2] | permeability [3] | EC50 [4] | Cmax [5] | Vd/F [6] | half-life [7] | Efficacy [8] | EC50 [9] | fold change (FC) [10] | bioavailability [11] | Activity [12] | AUC [13] | solubility [14] | Activity [15] | CL/F [16] |
| --- | --- | --- | --- | --- | --- | --- | --- | --- | --- | --- | --- | --- | --- | --- | --- | --- |
| CC(C)n1nc(C(=O)O)cc1[C@H]1C[C@](O)(c2ccc(OCc3c(-c4c(Cl)cccc4Cl)noc3C3CC3)cc2Cl)C1 | Active | 78% | 46% | 0.11 µM | 1.47 µg/mL | 0.8 L/kg | 36 min | 100% | 0.009 µM | 11 | 18% | Not Active | 0.96 µg·h/mL | 171 µM (≈ 105 µg/mL) | Active | 0.96 L/h/kg |
| O=C(O)c1cncc(N2CC(O)(c3ccc(OCc4c(-c5c(Cl)cccc5Cl)noc4C4CC4)cc3Cl)C2)c1 |  | 71% | 35% | 0.552 µM |  |  |  | 102% | 0.007 µM | 3 |  | Not Active |  | 197 µM (≈ 116 µg/mL) |  |  |
